Series [1] is described as follows: Ratio of drug level in brain to plasma of FVB.Cg-Tg(SMN2 delta 7 exon)4299Ahmb Tg(SMN2)89Ahmb Smn1tm1Msd/J mouse at 10 mg/kg, ip. In kind it is ADME, organism-based. As to conditions: brain and plasma, read-out: BPR. The gist of the method: (§1)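 Single 10 mg/kg IP dose given on postnatal day 9 to neonatal mice. Vehicle was 100% DMSO solution (2.5 mL/kg). Plasma and brain drug levels were measured, giving plasma AUC0-24h and the brain/plasma ratio.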

Series [2] concerns Mus musculus. The series is described as follows: In vivo inhibition of mRNA splicing of human SMN2 exon 7 in FVB.Cg-Tg(SMN2 delta 7 exon)4299Ahmb Tg(SMN2)89Ahmb Smn1tm1Msd/J mouse assessed as increase in SMN protein level in spinal cord at 0.3 mg/kg, ip qd administered on postnatal day 3 to day 9 by HTRF assay relative to control. The class given is functional. More on the design: scale not given: the % may be the effect or the level left. The gist of the method: (§2)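 Homozygous Δ7 SMA mice were dosed IP once daily from PND3 to PND9 with compound or vehicle (100% DMSO solution, 2.5 mL/kg). Brain, spinal cord and quadriceps were homogenized in RIPA buffer with protease inhibitors. SMN was read by HTRF (anti-SMN d2 and Kryptate antibodies, overnight rt, 665/620 nm) and normalized to BCA total protein. Values are % change versus vehicle ±SD; 5-11 mice per group.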

Series [3] can be described thus: AUC (0 to 24 hrs) in FVB.Cg-Tg(SMN2 delta 7 exon)4299Ahmb Tg(SMN2)89Ahmb Smn1tm1Msd/J mouse at 10 mg/kg, ip. In kind it is ADME, organism-based. Conditions: in vivo. On the set-up: dose 10 mg/kg, time < 24 hr, route intraperitoneal. The gist of the method:
as §1

Series [4] has as its system Mus musculus. The series is described as follows: In vivo inhibition of mRNA splicing of human SMN2 exon 7 in ip dosed FVB.Cg-Tg(SMN2 delta 7 exon)4299Ahmb Tg(SMN2)89Ahmb Smn1tm1Msd/J mouse assessed as increase in survival time administered as qd on postnatal day 3 to 23.
For series [5], the system named is Mus musculus. The series is described as follows: In vivo inhibition of mRNA splicing of human SMN2 exon 7 in FVB.Cg-Tg(SMN2 delta 7 exon)4299Ahmb Tg(SMN2)89Ahmb Smn1tm1Msd/J mouse assessed as increase in SMN protein level in brain at 0.3 mg/kg, ip qd administered on postnatal day 3 to day 9 by HTRF assay relative to control. In kind it is functional. On the set-up: scale not given: the % may be the effect or the level left. The gist of the method:
as §2
For orientation: TR-FRET usually uses a lanthanide donor and a delayed reading to cut background.

Series [6] has as its system Mus musculus. The experiment in a line: In vivo inhibition of mRNA splicing of human SMN2 exon 7 in FVB.Cg-Tg(SMN2 delta 7 exon)4299Ahmb Tg(SMN2)89Ahmb Smn1tm1Msd/J mouse assessed as increase in SMN protein level in brain administered as ip qd on postnatal day 3 to day 9 by HTRF assay. In kind it is functional, organism-based. The procedure, abridged: as §2
The subject of series [7] is Mus musculus. The series is described as follows: In vivo inhibition of mRNA splicing of human SMN2 exon 7 in FVB.Cg-Tg(SMN2 delta 7 exon)4299Ahmb Tg(SMN2)89Ahmb Smn1tm1Msd/J mouse assessed as increase in SMN protein level in quadriceps at 0.1 mg/kg, ip qd administered on postnatal day 3 to day 9 by HTRF assay relative to control. More on the design: scale not given: the % may be the effect or the level left. The class given is functional. The gist of the method: as §2

The subject of series [8] is Mus musculus. The experiment in a line: In vivo inhibition of mRNA splicing of human SMN2 exon 7 in FVB.Cg-Tg(SMN2 delta 7 exon)4299Ahmb Tg(SMN2)89Ahmb Smn1tm1Msd/J mouse assessed as increase in SMN protein level in quadriceps administered as ip qd on postnatal day 3 to day 9 by HTRF assay. The class given is functional, organism-based. The procedure, abridged: as §2

Series [9] relates to Mus musculus. The experiment in a line: In vivo inhibition of mRNA splicing of human SMN2 exon 7 in FVB.Cg-Tg(SMN2 delta 7 exon)4299Ahmb Tg(SMN2)89Ahmb Smn1tm1Msd/J mouse assessed as increase in SMN protein level in brain at 0.1 mg/kg, ip qd administered on postnatal day 3 to day 9 by HTRF assay relative to control. In kind it is functional. More on the design: scale not given: the % may be the effect or the level left. The gist of the method: as §2

In series [10] the test system is Mus musculus. The experiment in a line: In vivo inhibition of mRNA splicing of human SMN2 exon 7 in po dosed FVB.Cg-Tg(SMN2 delta 7 exon)4299Ahmb Tg(SMN2)89Ahmb Smn1tm1Msd/J mouse assessed as increase in survival time administered as bid on postnatal day 24. The class given is functional, organism-based. The gist of the method: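 Δ7 SMA mice were dosed IP once daily from PND3 to PND23 with compound or vehicle in DMSO (2.5 mL/kg). From PND24 dosing was oral, twice daily, in 0.5% HPMC/0.1% Tween-80 at a higher daily dose. Survivors were counted daily to give median survival time and the fraction alive at study end.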

The test system of series [11] is Mus musculus. The series is described as follows: In vivo inhibition of mRNA splicing of human SMN2 exon 7 in FVB.Cg-Tg(SMN2 delta 7 exon)4299Ahmb Tg(SMN2)89Ahmb Smn1tm1Msd/J mouse assessed as increase in SMN protein level in quadriceps at 0.3 mg/kg, ip qd administered on postnatal day 3 to day 9 by HTRF assay relative to control. In kind it is functional. On the set-up: scale not given: the % may be the effect or the level left. The procedure, abridged: as §2

Series [12] in a line: Apparent permeability in human Caco2 cells. The class given is ADME, cell-based. Conditions: Caco-2. The procedure, abridged: (§3)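 Bidirectional permeability was measured across a Caco-2 cell monolayer. Papp was reported, and efflux was expressed as the B-A/A-B ratio.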
(Caco-2 monolayers are a common model of the intestinal barrier.)

Series [13] is described as follows: Ratio of drug level in brain to plasma of Sprague-Dawley rat at 10 mg/kg, po measured at 6 hrs. The class given is ADME, organism-based. Conditions: brain and plasma, read-out: BPR. The gist of the method:
(§4)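 Male Sprague-Dawley rats got a single oral 10 mg/kg dose as a suspension in 0.5% hydroxypropyl methylcellulose with 0.1% Tween-80. Plasma was sampled at several time points up to 6 h post dose to give AUC0-6h. Total brain concentration was taken at 6 h to give the brain/plasma ratio.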

Series [14] can be described thus: AUC (0 to 6 hrs) in Sprague-Dawley rat at 10 mg/kg, po. In kind it is ADME, organism-based. As to conditions: in vivo. More on the design: dose 10 mg/kg, time < 6 hr, route oral. The gist of the method: as §4
For series [15], the system named is Mus musculus. The experiment in a line: In vivo inhibition of mRNA splicing of human SMN2 exon 7 in FVB.Cg-Tg(SMN2 delta 7 exon)4299Ahmb Tg(SMN2)89Ahmb Smn1tm1Msd/J mouse assessed as increase in SMN protein level in spinal cord administered as ip qd on postnatal day 3 to day 9 by HTRF assay. The class given is functional, organism-based. The gist of the method:
as §2

Series [16] is described as follows: Protein binding in human plasma. As to conditions: read-out: PPB (converted). The class given is ADME, cell-free.
A short description of series [17]: Efflux ratio of apparent permeability from basolateral to apical over apical to basolateral side in human Caco2 cells. The class given is ADME, cell-based. Conditions: Caco-2. The procedure, abridged:
as §3

The test system of series [18] is Mus musculus. The experiment in a line: In vivo inhibition of mRNA splicing of human SMN2 exon 7 in FVB.Cg-Tg(SMN2 delta 7 exon)4299Ahmb Tg(SMN2)89Ahmb Smn1tm1Msd/J mouse assessed as increase in SMN protein level in spinal cord at 0.1 mg/kg, ip qd administered on postnatal day 3 to day 9 by HTRF assay relative to control. On the set-up: scale not given: the % may be the effect or the level left. The class given is functional. The procedure, abridged:
as §2

Series [19] concerns Mus musculus. The series is described as follows: In vivo inhibition of mRNA splicing of human SMN2 exon 7 in FVB.Cg-Tg(SMN2 delta 7 exon)4299Ahmb Tg(SMN2)89Ahmb Smn1tm1Msd/J mouse assessed as increase in SMN protein level in spinal cord at 3 mg/kg, ip qd administered on postnatal day 3 to day 9 by HTRF assay relative to control. More on the design: scale not given: the % may be the effect or the level left. In kind it is functional. The gist of the method:
as §2

For series [20], the system named is Mus musculus. The series is described as follows: In vivo inhibition of mRNA splicing of human SMN2 exon 7 in FVB.Cg-Tg(SMN2 delta 7 exon)4299Ahmb Tg(SMN2)89Ahmb Smn1tm1Msd/J mouse assessed as increase in SMN protein level in brain at 1 mg/kg, ip qd administered on postnatal day 3 to day 9 by HTRF assay relative to control. More on the design: scale not given: the % may be the effect or the level left. The class given is functional. The procedure, abridged: as §2

What is called AUC(0-t) is exposure summed from dosing to a finite time, without extrapolation to infinity. In general, Papp refers to the rate of passage across a membrane or cell layer, normalised by area and donor concentration. The efflux ratio is a quotient of directional permeabilities that is used to spot active efflux.

As for `CCN1CCN(c2ccc3cc(-c4cn5cc(C)nc(C)c5n4)c(=O)oc3c2)C[C@@H]1C`, the Kp in series [1] is 18. In addition, the Activity in series [2] was 164%; in [4], “Dose-dependent effect”; in series [5] it was 194%; in [6] it was “Dose-dependent effect”; in series [7], 154%; in [8], “Dose-dependent effect”. In addition, the Activity in series [9] was 115%; in series [10], “Dose-dependent effect”; in [11], 147%; in series [15], “Dose-dependent effect”; in series [18], 92%. The AUC(0-t) at 24 h in series [3] is 3600 ng·h/mL. For the same compound, the Papp in series [12] came to 1.2 ×10⁻⁶ cm/s. For the same compound, the Kp at 6 h in series [13] was found to be 19. Besides, the exposure AUC(0-t) at 6 h in [14] was 1100 ng·h/mL. The fraction unbound in series [16] was 0.04. Further, the efflux ratio in series [17] was 1.9.

`Cc1cn2cc(-c3cc4ccc(N5CCN(C)CC5)cc4c(=O)o3)nc2c(C)n1`: the Kp in series [1] was 17. Further, the Activity in series [2] was 98%; in [19] it was 284%; in [4], “Dose-dependent effect”; in [5], 114%; in series [6], “Dose-dependent effect”; in [7] it was 14%. Besides, the Activity entry is “Dose-dependent effect” in series [8]; 66% in series [9]; “Dose-dependent effect” in series [10]; 83% in series [11]; “Dose-dependent effect” in series [15]; 345% in [20]. In addition, in series [18], the Activity stood at 35%. In series [3], the AUC(0-t) at 24 h was found to be 5000 ng·h/mL. Also, the Papp in [12] turned out to be 1.2 ×10⁻⁶ cm/s. In addition, in series [13], the Kp at 6 h was 11. The compound further showed an AUC(0-t) at 6 h in [14] of 790 ng·h/mL. Further, the fraction unbound in [16] is 0.07. Further, the efflux ratio in series [17] came to 1.3.

For `Cc1cn2nc(-c3cc(=O)n4cc(N5CCN(C)CC5)ccc4n3)cc2c(C)n1`, the Kp in series [1] is 2.9. The Activity in series [2] was 67%; in [19], 189%; in [4] it was “Dose-dependent effect”; in series [5], 61%; in [6], “Dose-dependent effect”; in series [7], 6%. In addition, the Activity entry in series [8] is “Dose-dependent effect”; in series [9] it was 43%; in series [10] it was “Dose-dependent effect”; in [11], 33%; in series [15] it was “Dose-dependent effect”; in [20] it was 149%. In addition, in [18], the Activity came to 26%. Moreover, the AUC(0-t) at 24 h in series [3] came to 6900 ng·h/mL. Moreover, the Papp in series [12] was determined as 7.5 ×10⁻⁶ cm/s. Also, the Kp at 6 h in [13] amounted to 1.6. For the same compound, the area under the curve AUC(0-t) at 6 h in series [14] was determined as 2100 ng·h/mL. In addition, the fraction unbound in series [16] was 0.2. Further, the efflux ratio in series [17] worked out at 1.7.

For the origin of these results see ChEMBL document CHEMBL4477216, “Discovery and Optimization of Small Molecule Splicing Modifiers of Survival Motor Neuron 2 as a Treatment for Spinal Muscular Atrophy” (J Med Chem, 2016).
